Source: ChEMBL document CHEMBL4251614, “Development of inhibitors of receptor protein tyrosine phosphatase β/ζ (PTPRZ1) as candidates for CNS disorders” (Eur J Med Chem, 2018)
The source made the active and inactive calls.

How the values were obtained:
[1] = target: T1, Receptor-type tyrosine-protein phosphatase zeta (Homo sapiens, UniProt P23471); experiment: Inhibition of PTPRZ1 in human HeLa cells assessed as increase in EGF-induced tryrosine phosphorylation at 0.1 to 10 uM incubated for 10 mins after EGF stimulation for 10 mins by ELISA relative to control; assay type: cell-based
T1 sequence (P23471 whole entry): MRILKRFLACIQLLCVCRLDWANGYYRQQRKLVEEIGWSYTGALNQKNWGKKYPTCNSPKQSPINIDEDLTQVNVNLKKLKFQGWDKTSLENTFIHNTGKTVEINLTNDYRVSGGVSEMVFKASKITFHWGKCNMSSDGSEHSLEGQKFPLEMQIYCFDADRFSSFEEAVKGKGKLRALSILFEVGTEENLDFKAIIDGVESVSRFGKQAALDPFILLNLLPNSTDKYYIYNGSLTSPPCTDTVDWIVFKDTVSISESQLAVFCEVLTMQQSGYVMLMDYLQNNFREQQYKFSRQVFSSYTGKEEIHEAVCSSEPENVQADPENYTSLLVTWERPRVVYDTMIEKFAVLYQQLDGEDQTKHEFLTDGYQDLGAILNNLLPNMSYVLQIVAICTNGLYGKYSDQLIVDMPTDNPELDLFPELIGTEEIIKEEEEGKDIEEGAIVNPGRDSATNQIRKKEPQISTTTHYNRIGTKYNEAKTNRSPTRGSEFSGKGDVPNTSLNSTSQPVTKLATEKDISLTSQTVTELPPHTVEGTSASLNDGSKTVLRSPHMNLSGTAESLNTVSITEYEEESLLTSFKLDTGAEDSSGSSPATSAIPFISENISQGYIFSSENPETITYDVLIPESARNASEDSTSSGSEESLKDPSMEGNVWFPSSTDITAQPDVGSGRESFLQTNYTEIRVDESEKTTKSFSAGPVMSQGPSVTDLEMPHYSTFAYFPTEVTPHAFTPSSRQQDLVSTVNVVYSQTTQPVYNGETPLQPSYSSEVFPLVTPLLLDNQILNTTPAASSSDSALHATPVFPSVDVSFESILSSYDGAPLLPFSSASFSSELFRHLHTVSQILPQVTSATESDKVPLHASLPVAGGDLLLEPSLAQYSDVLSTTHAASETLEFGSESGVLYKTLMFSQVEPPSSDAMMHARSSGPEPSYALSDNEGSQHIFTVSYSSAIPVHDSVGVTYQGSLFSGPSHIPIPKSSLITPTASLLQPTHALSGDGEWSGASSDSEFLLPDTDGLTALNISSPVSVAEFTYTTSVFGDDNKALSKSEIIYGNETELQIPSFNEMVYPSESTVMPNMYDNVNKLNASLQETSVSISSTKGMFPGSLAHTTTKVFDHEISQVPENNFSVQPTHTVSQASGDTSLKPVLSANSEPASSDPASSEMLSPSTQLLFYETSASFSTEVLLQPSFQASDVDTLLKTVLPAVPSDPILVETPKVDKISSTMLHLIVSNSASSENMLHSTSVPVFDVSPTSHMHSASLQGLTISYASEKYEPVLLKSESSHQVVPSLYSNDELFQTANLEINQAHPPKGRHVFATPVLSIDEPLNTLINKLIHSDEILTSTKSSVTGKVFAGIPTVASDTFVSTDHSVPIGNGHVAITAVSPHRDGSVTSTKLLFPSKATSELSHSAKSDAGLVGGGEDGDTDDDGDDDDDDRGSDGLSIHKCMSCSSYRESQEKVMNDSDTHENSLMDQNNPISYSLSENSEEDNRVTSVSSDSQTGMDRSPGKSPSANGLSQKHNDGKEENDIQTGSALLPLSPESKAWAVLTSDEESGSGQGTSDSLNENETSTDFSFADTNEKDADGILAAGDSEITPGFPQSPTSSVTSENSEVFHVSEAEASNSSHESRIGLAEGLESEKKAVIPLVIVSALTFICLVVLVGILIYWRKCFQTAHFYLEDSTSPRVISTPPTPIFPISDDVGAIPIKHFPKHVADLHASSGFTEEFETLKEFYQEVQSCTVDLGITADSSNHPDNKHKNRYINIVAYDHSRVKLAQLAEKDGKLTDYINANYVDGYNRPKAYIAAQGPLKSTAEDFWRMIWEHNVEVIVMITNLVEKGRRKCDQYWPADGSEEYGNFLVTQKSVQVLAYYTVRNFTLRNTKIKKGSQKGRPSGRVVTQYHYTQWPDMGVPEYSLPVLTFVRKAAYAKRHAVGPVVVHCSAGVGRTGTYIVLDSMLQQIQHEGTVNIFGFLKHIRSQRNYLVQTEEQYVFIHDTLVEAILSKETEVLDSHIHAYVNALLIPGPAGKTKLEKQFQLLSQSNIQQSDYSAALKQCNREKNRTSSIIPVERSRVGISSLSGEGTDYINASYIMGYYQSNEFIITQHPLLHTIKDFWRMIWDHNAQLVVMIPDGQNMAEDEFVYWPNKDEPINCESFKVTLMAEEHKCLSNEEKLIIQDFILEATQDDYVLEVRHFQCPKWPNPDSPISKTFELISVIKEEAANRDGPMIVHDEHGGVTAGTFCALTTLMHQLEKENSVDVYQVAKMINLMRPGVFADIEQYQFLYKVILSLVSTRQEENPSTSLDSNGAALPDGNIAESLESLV
In short: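 HeLa cells were grown in RPMI-1640 with 10% FBS and seeded at 2 × 10^4 cells/well in triplicate. After 24 h serum starvation, cells received 50 ng/mL EGF for 10 min, then compound at 0.1, 1.0 or 10.0 μM for 10 min, against 0.25% DMSO control. Total phosphotyrosine was measured by a tyrosine-phosphorylation ELISA kit. A rise of at least 10% was the selection criterion.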

[2] = target: T1, Receptor-type tyrosine-protein phosphatase zeta; experiment: Inhibition of human recombinant PTPRZ1 using pNPP as substrate at 1 uM by fluorescence spectrometric analysis relative to control
In short: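 Screening used single-point testing at 1.0 μM against 0.1 μM human recombinant PTPRZ1 with p-NPP substrate. Phosphate release was detected with a phosphate sensor reagent by fluorescence (excitation 430 nm, emission 450 nm). The cutoff for activity was at least 10% inhibition of phosphatase activity.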

[3] = target: T1, Receptor-type tyrosine-protein phosphatase zeta; experiment: Inhibition of PTPRZ1 in human SH-SY5Y cells assessed as increase in TrkA tryrosine 490 phosphorylation at 1 to 10 uM after 20 mins by Western blot analysis relative to control; assay type: cell-based
In short: (§1)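 Human SH-SY5Y cells were grown in EMEM/F12 (1:1) with 10% FBS at 37 °C, 5% CO2, then switched to serum-free medium. They were treated for 20 min with 1.0, 5.0 or 10.0 μM compound or DMSO vehicle. Lysates (20 μg protein) were western blotted for phospho-TrkA Y490 and phospho-ALK Y1278, reprobed for total TrkA/ALK, detected by ECL and quantified by densitometry. Data are mean ± S.E.M., ANOVA/Tukey.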

[4] = Drug level in mouse plasma at 60 mg/kg after 1 hr by GC-MS analysis; assay type: ADME, organism-based
In short: (§2)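 Mice were dosed at 60 mg/kg by oral gavage and killed 1 h later. Brain and plasma were analyzed by GC-MS (EI at 70 eV, full scan m/z 50–600). Plasma (100 μL) was precipitated with three volumes of cold methanol, dried and reconstituted in heptane. The reference was a standard serially half-diluted in heptane from 5 μg/mL. Concentrations were a preliminary estimate.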

[5] = Drug level in mouse brain at 60 mg/kg after 1 hr by GC-MS analysis; assay type: ADME, organism-based; conditions: read-out: Drug uptake; in short: as §2
PC-12 = experiment: Cytoprotective activity against amphetamine-induced toxicity in rat PC12 cells at 1 uM after 20 hrs by MTT assay; assay type: functional, cell-based
In short: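 Rat PC12 cells were grown in RPMI-1640 with 10% FBS at 10^4 cells/well. They were incubated for 20 h with 1.0 mM amphetamine plus 1.0 μM compound. Viability was read by MTT: cells were washed, given medium with MTT (20 μL of a 5 mg/mL stock) for 4 h, solubilized in DMSO, and absorbance read at 570 nm. Data are mean ± S.E.M., compared by one-way ANOVA with Tukey's test.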

[6] = target: T2, Tyrosine-protein phosphatase non-receptor type 1 (Homo sapiens, UniProt P18031); experiment: Inhibition of human recombinant PTP1B using pNPP as substrate by fluorescence spectrometric analysis
T2 sequence (P18031 whole entry): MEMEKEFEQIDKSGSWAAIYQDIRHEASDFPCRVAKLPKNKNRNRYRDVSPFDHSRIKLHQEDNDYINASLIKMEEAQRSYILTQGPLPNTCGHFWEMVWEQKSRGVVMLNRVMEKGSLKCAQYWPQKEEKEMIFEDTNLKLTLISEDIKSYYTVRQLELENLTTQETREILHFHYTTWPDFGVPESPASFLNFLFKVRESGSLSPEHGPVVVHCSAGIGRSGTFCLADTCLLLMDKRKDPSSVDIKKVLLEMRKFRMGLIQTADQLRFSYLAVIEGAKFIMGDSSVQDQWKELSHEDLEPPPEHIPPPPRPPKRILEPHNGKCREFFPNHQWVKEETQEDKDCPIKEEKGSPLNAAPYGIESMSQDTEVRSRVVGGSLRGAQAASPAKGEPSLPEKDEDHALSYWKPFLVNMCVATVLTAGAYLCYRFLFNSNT
In short: (§3)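 Human recombinant enzyme (PTPRZ1 or PTP1B) was used at 0.1 μM with p-NPP substrate. Released phosphate was detected with a phosphate sensor reagent as a fluorescence increase (excitation 430 nm, emission 450 nm). IC50 was derived from compound concentrations of 0.001–100 μM.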

[7] = target: T1, Receptor-type tyrosine-protein phosphatase zeta; experiment: Inhibition of PTPRZ1 in human SH-SY5Y cells assessed as increase in Alk tryrosine 1278 phosphorylation at 1 to 10 uM after 20 mins by Western blot analysis relative to control; assay type: cell-based; in short: as §1
[8] = target: T1, Receptor-type tyrosine-protein phosphatase zeta; experiment: Inhibition of human recombinant PTPRZ1 using pNPP as substrate by fluorescence spectrometric analysis; in short: as §3
[9] = target: T1, Receptor-type tyrosine-protein phosphatase zeta; experiment: Inhibition of PTPRZ1 (unknown origin) using pNPP as substrate preincubated for 15 mins followed by substrate addition measured after 10 mins by spectrophotometric analysis

Row | inhibition [1] | inhibition [2] | IC50 [8] [nM] | SMILES | also measured
1 | ≥ 10% | < 10% | – | FC(F)(F)Sc1ccc(CN(Cc2ccc(SC(F)(F)F)cc2)Cc2ccc(SC(F)(F)F)cc2)cc1 | –
2 | ≥ 10% | inactive | – | O=C(Nc1ccc(SC(F)(F)F)cc1)c1ccc(SC(F)(F)F)cc1 | –
3 | ≥ 10% | inactive | – | O=C(Cc1ccc(S(=O)(=O)C(F)(F)F)cc1)NCc1ccc(S(=O)(=O)C(F)(F)F)cc1 | –
4 | ≥ 10% | ≥ 10% | 100 | FC(F)(F)Sc1ccc(COc2ccc(SC(F)(F)F)cc2)cc1 | concentration at 1 h [4]: 100 to 300 ng/mL; concentration at 1 h [5]: 500 to 1000 ng/mL; Activity (PC-12): Active; fold change (FC) [3]: 2 to 3; IC50 [6]: Not Active; fold change (FC) [7]: 2
5 | ≥ 10% | ≥ 10% | > 100000 | O=C(NCc1ccc(SC(F)(F)F)cc1)c1ccc(SC(F)(F)F)cc1 | IC50 [6]: Not Active
6 | ≥ 10% | ≥ 10% | > 10000 | O=C(Cc1ccc(S(=O)(=O)C(F)(F)F)cc1)Nc1ccc(S(=O)(=O)C(F)(F)F)cc1 | IC50 [6]: Not Active
7 | ≥ 10% | ≥ 10% | 5000 | FC(F)(F)Sc1ccc(NCc2ccccc2)cc1 | IC50 ([6]; read-out: IC50): 1000 nM
8 | < 10% | inactive | – | FC(F)(F)Sc1ccc(OCc2ccncc2)cc1 | –
9 | inactive | inactive | – | O=S(=O)(c1ccc(COc2ccc(S(=O)(=O)C(F)(F)F)cc2)cc1)C(F)(F)F | IC50 [9]: 3500 nM

Second part, the molecule before the results:

Row | SMILES | inhibition [1] | inhibition [2] | IC50 [8] [nM] | also measured
10 | O=S(=O)(c1ccc(OCc2ccc(SC(F)(F)F)cc2)cc1)C(F)(F)F | inactive | inactive | – | fold change (FC) [3]: 2 to 3
11 | FC(F)(F)Sc1ccc(NCc2ccc(Cl)cc2)cc1 | inactive | – | – | –
12 | O=C(Nc1ccc(S(=O)(=O)C(F)(F)F)cc1)c1ccc(S(=O)(=O)C(F)(F)F)cc1 | inactive | inactive | – | –
13 | FC(F)(F)Sc1ccc(CNc2ccc(SC(F)(F)F)cc2)cc1 | ≥ 10% | inactive | – | –
14 | O=C(Cc1ccc(SC(F)(F)F)cc1)NCc1ccc(SC(F)(F)F)cc1 | ≥ 10% | ≥ 10% | 800 | IC50 [6]: Not Active
15 | FC(F)(F)Sc1ccc(CNCc2ccccc2)cc1 | inactive | – | – | –
16 | O=C(Cc1ccc(SC(F)(F)F)cc1)Nc1ccc(SC(F)(F)F)cc1 | ≥ 10% | inactive | – | –
17 | FC(F)(F)Sc1ccc(CNCc2ccc(SC(F)(F)F)cc2)cc1 | ≥ 10% | ≥ 10% | 100 | IC50 ([6]; read-out: IC50): 700 nM
